Test results as given in ChEMBL document CHEMBL1133137, “Synthesis and biological effects of a new series of 2-amino-3-benzoylthiophenes as allosteric enhancers of A1-adenosine receptor” (Bioorg Med Chem Lett, 2000).

Columns and labels:
Type in all cases: functional, cell-based
[1] = molecular target: T1, Adenosine receptor A1 (Homo sapiens) (UniProt P30542); experiment: Percentage of response to 10 uM of PD-81723 on CHO cells expressing the cloned human A1-adenosine receptor at 0.1 uM concentration
T1 sequence (whole entry): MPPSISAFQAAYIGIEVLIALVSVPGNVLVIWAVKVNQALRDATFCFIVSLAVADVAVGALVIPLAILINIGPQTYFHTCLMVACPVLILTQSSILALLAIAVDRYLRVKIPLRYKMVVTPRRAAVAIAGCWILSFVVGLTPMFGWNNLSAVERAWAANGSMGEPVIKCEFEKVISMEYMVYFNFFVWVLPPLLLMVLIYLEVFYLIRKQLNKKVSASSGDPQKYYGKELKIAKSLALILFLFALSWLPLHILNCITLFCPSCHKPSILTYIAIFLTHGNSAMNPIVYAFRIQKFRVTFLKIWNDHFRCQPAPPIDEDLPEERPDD
Summary of the method: (§1)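 CHO cells stably expressing recombinant human A1 receptors (~8000 fmol/mg protein), thawed from low-passage frozen stocks, grown to confluence over 48–72 h in Ham's F-12 with 10% FBS and G-418. Test compound incubated 6 min at 36 °C with 0.05–0.1 nM CPA. Reaction stopped with HCl (final 50 mM). cAMP in acid extracts measured by radioimmunoassay. Reduction normalized to the response to 10 μM PD 81,723.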

[2] = molecular target: T1, Adenosine receptor A1 (Homo sapiens); experiment: Percentage of response to 10 uM of PD-81723 on CHO cells expressing the cloned human A1-adenosine receptor at 1 uM concentration; summary of the method: as §1
[3] = molecular target: T1, Adenosine receptor A1 (Homo sapiens); experiment: Percentage of response to 10 uM of PD-81723 on CHO cells expressing the cloned human A1-adenosine receptor at 10 uM; An increase of cAmp content of cells; summary of the method: as §1
[4] = molecular target: T1, Adenosine receptor A1 (Homo sapiens); experiment: Percentage of response to 10 uM of PD-81723 on CHO cells expressing the cloned human A1-adenosine receptor at 10 uM concentration; summary of the method: as §1
[5] = molecular target: T1, Adenosine receptor A1 (Homo sapiens); experiment: Percent response to 10 uM PD-81723 on CHO cells expressing human A1-adenosine receptor at 0.1 uM; An increase of cAmp content of cells; summary of the method: as §1
[6] = molecular target: T1, Adenosine receptor A1 (Homo sapiens); experiment: The compound was tested for its percentage of response to 10 uM of PD-81723 on CHO cells expressing the cloned human A1-adenosine receptor at 1 uM; summary of the method: as §1
[7] = molecular target: T1, Adenosine receptor A1 (Homo sapiens); experiment: Percentage of response to 10 uM of PD-81723 on CHO cells expressing the cloned human A1-adenosine receptor at 1 uM; An increase of cAmp content of cells; summary of the method: as §1
[8] = molecular target: T1, Adenosine receptor A1 (Homo sapiens); experiment: The compound was tested for its percentage of response to 10 uM of PD-81723 on CHO cells expressing the cloned human A1-adenosine receptor at 10 uM; summary of the method: as §1
[9] = molecular target: T1, Adenosine receptor A1 (Homo sapiens); experiment: Percentage of response to 10 uM of PD-81723 on CHO cells expressing the cloned human A1-adenosine receptor at 0.1 uM; summary of the method: as §1
[10] = molecular target: T1, Adenosine receptor A1 (Homo sapiens); experiment: The compound was tested for its percentage of response to 10 uM of PD-81723 on CHO cells expressing the cloned human A1-adenosine receptor at 0.1 uM concentration; An increase of cAmp content of cells; summary of the method: as §1
[11] = molecular target: T1, Adenosine receptor A1 (Homo sapiens); experiment: The compound was tested for its percentage of response to 10 uM of PD-81723 on CHO cells expressing the cloned human A1-adenosine receptor at 1 uM concentration; change of less than 5% of allosteric enhancement.; summary of the method: as §1
[12] = molecular target: T1, Adenosine receptor A1 (Homo sapiens); experiment: The compound was tested for its percentage of response to 10 uM of PD-81723 on CHO cells expressing the cloned human A1-adenosine receptor at 10 uM concentration; change of less than 5% of allosteric enhancement.; summary of the method: as §1
[13] = molecular target: T1, Adenosine receptor A1 (Homo sapiens); experiment: The compound was tested for its percentage of response to 10 uM of PD-81723 on CHO cells expressing the cloned human A1-adenosine receptor at 10 uM; change of less than 5% of allosteric enhancement.; summary of the method: as §1
[14] = molecular target: T1, Adenosine receptor A1 (Homo sapiens); experiment: The compound was tested for its percentage of response to 10 uM of PD-81723 on CHO cells expressing the cloned human A1-adenosine receptor at 0.1 uM; An increase of cAmp content of cells; summary of the method: as §1
[15] = molecular target: T1, Adenosine receptor A1 (Homo sapiens); experiment: The compound was tested for its percentage of response to 10 uM of PD-81723 on CHO cells expressing the cloned human A1-adenosine receptor at 10 uM; An increase of cAmp content of cells; summary of the method: as §1
[16] = molecular target: T1, Adenosine receptor A1 (Homo sapiens); experiment: The compound was tested for its percentage of response to 10 uM of PD-81723 on CHO cells expressing the cloned human A1-adenosine receptor at 0.1 uM concentration; change of less than 5% of allosteric enhancement; summary of the method: as §1
[17] = molecular target: T1, Adenosine receptor A1 (Homo sapiens); experiment: The compound was tested for its percentage of response to 10 uM of PD-81723 on CHO cells expressing the cloned human A1-adenosine receptor at 0.1 uM concentration; change of less than 5% of allosteric enhancement.; summary of the method: as §1
[18] = molecular target: T1, Adenosine receptor A1 (Homo sapiens); experiment: The compound was tested for its percentage of response to 10 uM of PD-81723 on CHO cells expressing the cloned human A1-adenosine receptor at 0.1; change of less than 5% of allosteric enhancement.; summary of the method: as §1
[19] = molecular target: T1, Adenosine receptor A1 (Homo sapiens); experiment: The compound was tested for its percentage of response to 10 uM of PD-81723 on CHO cells expressing the cloned human A1-adenosine receptor at 10 uM concentration; An increase of cAmp content of cells; summary of the method: as §1
[20] = molecular target: T1, Adenosine receptor A1 (Homo sapiens); experiment: The compound was tested for its percentage of response to 10 uM of PD-81723 on CHO cells expressing the cloned human A1-adenosine receptor at 1 uM; change of less than 5% of allosteric enhancement.; summary of the method: as §1

| Compound | Response [1] | Response [2] | Response [4] | other results |
| --- | --- | --- | --- | --- |
| Nc1sc2c(c1C(=O)c1ccc(Cl)cc1)CCN(CCc1ccccc1)C2 | 58% | 32% | – | Response [3]: Increased cAMP |
| Nc1sc2c(c1C(=O)c1ccc(-c3ccccc3)cc1)CCCC2 | 14% | 79% | 68% | – |
| Nc1sc2c(c1C(=O)c1ccc(Cl)cc1)CCN(CCc1ccc([N+](=O)[O-])cc1)C2 | – | – | – | Response [5]: Increased cAMP; Response [6]: 13%; Response [7]: Increased cAMP; Response [8]: 31%; Response [3]: Increased cAMP |
| Nc1sc2c(c1C(=O)c1ccc(F)cc1)CCCC2 | – | 43% | 83% | Response [9]: < 5% |
| CCOC(=O)CN1CCc2c(sc(N)c2C(=O)c2ccccc2)C1 | – | – | – | Response [5]: Increased cAMP; Response [7]: Increased cAMP; Response [3]: Increased cAMP |
| Nc1sc2c(c1C(=O)c1ccccc1)CCN(CCc1ccc([N+](=O)[O-])cc1)C2 | – | 13% | 31% | Response [5]: Increased cAMP |
| Nc1sc2c(c1C(=O)c1ccc(Cl)cc1)CCNC2 | 15% | 12% | 9% | – |
| Nc1sc2c(c1C(=O)c1ccccc1)SCC2 | – | – | 68% | Response [10]: Increased cAMP; Response [11]: < 5% |
| Nc1sc2c(c1C(=O)c1ccc(F)cc1)CCN(C(=O)OCc1ccccc1)C2 | – | – | – | Response [9]: < 5%; Response [7]: Increased cAMP; Response [3]: Increased cAMP |
| Cc1ccc(S(=O)(=O)N2CCc3c(sc(N)c3C(=O)c3ccccc3)C2)cc1 | – | – | – | Response [5]: Increased cAMP; Response [7]: Increased cAMP; Response [3]: Increased cAMP |
| Nc1sccc1C(=O)c1ccc(Cl)cc1 | 7% | 8% | 25% | – |
| COc1ccc(C(=O)c2c(N)sc3c2CCCCC3)cc1 | – | 54% | 36% | Response [9]: < 5% |
| Nc1sc2c(c1C(=O)c1ccc(Cl)cc1)CCN(CCCc1ccccc1)C2 | 8% | 15% | 31% | – |
| Nc1sc2c(c1C(=O)c1ccc(Br)cc1)CCCC2 | 50% | 67% | 67% | – |
| Cc1sc(N)c(C(=O)c2cccc(C(F)(F)F)c2)c1C | 13% | 40% | 100% | – |
| Nc1sc2c(c1C(=O)c1ccc(I)cc1)CCNC2 | – | – | – | Response [9]: < 5%; Response [11]: < 5%; Response [12]: < 5% |
| COc1ccc(C(=O)c2c(N)sc3c2CCCC3)cc1 | – | 44% | 71% | Response [9]: < 5% |
| Nc1sc2c(c1C(=O)c1ccccc1)CCCCC2 | – | 29% | 54% | Response [10]: Increased cAMP |
| Nc1sc2c(c1C(=O)c1cccc(C(F)(F)F)c1)CCN(Cc1ccccc1)C2 | 18% | 41% | 85% | – |
| Nc1sc2c(c1C(=O)c1ccc(I)cc1)CCC2 | – | – | – | Response [5]: Increased cAMP; Response [7]: Increased cAMP; Response [13]: < 5% |
| Nc1sc2c(c1C(=O)c1ccc(Br)cc1)CCN(C(=O)OCc1ccccc1)C2 | – | – | – | Response [14]: Increased cAMP; Response [7]: Increased cAMP; Response [15]: Increased cAMP |
| Nc1sc2c(c1C(=O)c1ccccc1)CCC2 | 35% | 29% | 82% | – |
| Nc1sc2c(c1C(=O)c1ccc(-c3ccccc3)cc1)CCNC2 | – | – | – | Response [9]: < 5%; Response [11]: < 5%; Response [3]: Increased cAMP |

| Compound | Response [1] | Response [2] | Response [4] | other results |
| --- | --- | --- | --- | --- |
| Nc1sc2c(c1C(=O)c1ccc(Br)cc1)CCC2 | 31% | 53% | 72% | – |
| Cc1sc(N)c(C(=O)c2ccc(Cl)cc2)c1C | 30% | 52% | 92% | – |
| Nc1sccc1C(=O)c1ccccc1 | 51% | 26% | 28% | – |
| Nc1sc2c(c1C(=O)c1ccc(Cl)cc1)CCCC2 | 57% | 58% | 86% | – |
| Cc1sc(N)c(C(=O)c2ccccc2)c1C | – | – | 19% | Response [16]: < 5%; Response [7]: Increased cAMP |
| COc1ccc(C(=O)c2c(N)sc3c2CCC3)cc1 | – | 43% | 42% | Response [9]: < 5% |
| Nc1sc2c(c1C(=O)c1ccccc1)CCN(C(=O)OCc1ccccc1)C2 | – | – | – | Response [5]: Increased cAMP; Response [7]: Increased cAMP; Response [3]: Increased cAMP |
| Nc1sc2c(c1C(=O)c1ccc(Br)cc1)CCNC2 | – | – | – | Response [17]: < 5%; Response [11]: < 5%; Response [12]: < 5% |
| Nc1sc2c(c1C(=O)c1ccc(I)cc1)CCN(C(=O)OCc1ccccc1)C2 | – | – | – | Response [9]: < 5%; Response [11]: < 5%; Response [12]: < 5% |
| Nc1sc2c(c1C(=O)c1ccc(Cl)cc1)CCCCC2 | 25% | 42% | 72% | – |
| Nc1sc2c(c1C(=O)c1ccc(F)cc1)CCC2 | – | 43% | 65% | Response [9]: < 5% |
| Nc1sc2c(c1C(=O)c1ccc(-c3ccccc3)cc1)CCN(C(=O)OCc1ccccc1)C2 | 14% | 6% | – | Response [12]: < 5% |
| Nc1sc2c(c1C(=O)c1ccccc1)CCCC2 | 16% | 48% | 77% | – |
| Nc1sc2c(c1C(=O)c1ccc(Cl)cc1)CCN(Cc1ccccc1)C2 | – | – | – | Response [9]: < 5%; Response [7]: Increased cAMP; Response [3]: Increased cAMP |
| Nc1sc2c(c1C(=O)c1cccc(C(F)(F)F)c1)CCN(CCCc1ccccc1)C2 | – | 7% | 22% | Response [9]: < 5% |
| Nc1sc2c(c1C(=O)c1ccc(Cl)cc1)CCN(C(=O)OCc1ccccc1)C2 | – | – | – | Response [18]: < 5%; Response [7]: Increased cAMP; Response [3]: Increased cAMP |
| Nc1sc2c(c1C(=O)c1ccc(F)cc1)CCCCC2 | 26% | 36% | 61% | – |
| CCOC(=O)CN1CCc2c(sc(N)c2C(=O)c2ccc(Cl)cc2)C1 | 10% | – | – | Response [7]: Increased cAMP; Response [3]: Increased cAMP |
| Nc1sc2c(c1C(=O)c1ccccc1)CCNC2 | – | 9% | 12% | Response [9]: < 5% |
| Nc1sc2c(c1C(=O)c1cccc(C(F)(F)F)c1)CCN(CCc1ccccc1)C2 | – | – | – | Response [9]: < 5%; Response [11]: < 5%; Response [19]: Increased cAMP |
| Nc1sc2c(c1C(=O)c1ccc(Cl)cc1)CCCCCC2 | 24% | 39% | 68% | – |
| Nc1sc2c(c1C(=O)c1ccc(Cl)cc1)CCC2 | – | – | – | Response [5]: Increased cAMP; Response [20]: < 5%; Response [12]: < 5% |
